Assay: Toxicity liver stage against HepG2, at 10uM
Type: cell-based
Design: test concentration 10 uM, cell line HepG2-A16-CD81EGFP
Settings: human, HepG2-A16-CD81EGFP cells; read-out: INHIBITION
Procedure, shortened: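 Uninfected HepG2-A16-CD81EGFP cells, 3 × 10^3 per well, 1536-well, plated on prespotted compound at 10 μM final, parasite-free screening media added to match infected plates; puromycin 10 μM positive, DMSO 0.5% negative; run in parallel with 48 h PbLuc assay at 37 °C, 5% CO2; viability by CellTiter-Glo luminescence, normalized to controls.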

| SMILES | cytotoxicity at 10 µM [%] |
| --- | --- |
| CCOC(=O)c1sc(NC(=O)C(C)C)c(C#N)c1C | -15.9 |
| Cc1nc(CCNC(=O)NCc2ccc(N(C)C)nc2)cs1 | -11.3 |
| CCN(CC)CC[C@H]1CN(C(=O)c2ccc(F)cc2)CC[C@H]1CC(=O)O | 3.1 |
| NC(=O)C1CCN(C(=O)Cc2cnc(-c3c(Cl)cccc3Cl)s2)CC1 | -2.23 |
| Cc1nnc(SC2CCc3ccccc3NC2=O)n1C (stereo unspecified) | -1.31 |
| O=C(NCCc1ccccc1)NCCN1CCC(c2cccs2)CC1 | -4.16 |
| CS(=O)(=O)N1CCN(c2cc(-n3cccc3)ncn2)CC1 | 4.65 |
| CC(C)(CO)CNC(=O)c1ccnn1-c1ccc2ccccn12 | 15.8 |
| COc1cccc(CN2CCC3(CCN(c4ncc(C)cn4)C3)C2=O)c1 (stereo unspecified) | -0.265 |
| Cc1ccc(C(=O)N2CC[C@@H]3[C@H]2CCC(=O)N3CC2CC2)o1 | -0.419 |
| CC(C)CN1C(=O)C2(CCN(Cc3ccc(F)cc3)C2)c2ccccc21 (stereo unspecified) | 13 |
| Cn1ccc(C(=O)NC2CCC23CCN(Cc2nccs2)CC3)c1 (stereo unspecified) | -136 |
| Cc1noc2nc3c(c(C(=O)/N=c4\[nH]nc(C(C)C)s4)c12)CCC3 | -6.53 |
| COc1cccc(-c2cc(C(=O)N3N=C(C)CC3(O)C(F)(F)F)[nH]n2)c1 (stereo unspecified) | 5.97 |
| CCn1cc(S(=O)(=O)N2CCN(C(=O)c3cc(Br)cs3)CC2)c(C)n1 | 2.73 |
| CC(C(=O)O)n1nc(C(F)(F)F)c(Br)c1C1CC1 (stereo unspecified) | 10.3 |
| O=C(NCCCn1cccn1)c1nnc2ccccc2n1 | 0.14 |
| CCN(CC)c1nc(C)cc(C(=O)Nc2cnn(CC)c2)n1 | -16.4 |
| CCOCC(=O)N1CCC(C)(c2nccs2)CC1 | 7.64 |
| O=C(Cc1cccs1)N1CCC(O)(CN2CCc3ccccc3C2)C1 (stereo unspecified) | -1.47 |
| CN(C(=O)C1CCOCC1)[C@@H]1CCC[C@@H](N2CCOCC2)[C@@H]1O | 2.19 |
| Cc1cnc(C2CCCN(C(=O)c3c[nH]c(=O)[nH]c3=O)C2)s1 (stereo unspecified) | -1.58 |
| CC(=O)N1CCOC(c2cc(N3CC(O)C3)nc(C)n2)C1 (stereo unspecified) | 3.16 |

| SMILES | cytotoxicity at 10 µM [%] |
| --- | --- |
| COCCC(=O)N1CCC(c2noc3nc(C)cc(C(F)(F)F)c23)CC1 | 4.45 |
| Nc1nc(C2CCN(C(=O)c3cncs3)CC2)cs1 | -1.49 |
| CCCN1Cc2ccccc2NC(=O)C12CCNC2 (stereo unspecified) | 5.92 |
| Cc1cc(C)n(-c2cccc(NC(=O)N3CCC[C@@H]3CO)c2)n1 | 13.9 |
| CN1CCN(c2ccc(F)cc2NC(=O)NCCn2ccnc2)CC1 | 1.69 |
| CC1CCN(S(=O)(=O)N2CCCN(CC3CCCO3)CC2)CC1 (stereo unspecified) | -5.15 |
| CCN1CCCCC1C(=O)N1CCC(OCCOC)CC1 (stereo unspecified) | -6.81 |
| NC(=O)CN1CCCN(C(=O)c2ccc(SC(F)F)cc2)CC1 | -6.08 |
| Cc1ccccc1CC(C)(C)NC(=O)COc1cccc(C(N)=O)c1 | 20.4 |
| CN(Cc1cnn(C)c1)C(=O)CCS(=O)(=O)c1ccc2c(c1)OCCO2 | -17 |
| FC(F)Oc1ccc(CN2CCOC3(CCOCC3)C2)cc1Cl | -6.58 |
| COCC1CCCN(CCCc2cccc(OC)c2)C1 (stereo unspecified) | 2.41 |
| CCOC(=O)c1cnn(C2CCN(C(=O)CCC(C)C)CC2)c1N | -0.12 |
| CCc1sc(C(=O)NC2CC2)cc1C | 14.5 |
| O=C(NCCCn1nc2ccccn2c1=O)NCCC1CCC1 | 5.47 |
| NC(=O)CCC1CCCN(c2ccc3c(Cl)ccnc3c2F)C1 (stereo unspecified) | 29.6 |
| CCc1nnc2n1CC(CNCC1CCCC1)CC2 (stereo unspecified) | -3.98 |
| O=C(Nc1ccnc2ccnn12)c1ccc(N2CCC(O)CC2)cc1 | 53.4 |
| CNC(=O)c1cccc(NC(=O)NC(C)c2cc(C)oc2C)c1C (stereo unspecified) | -9.26 |
| CC(=O)N(CCC(=O)NC1(C#N)CCC1)Cc1ccccc1 | 12.6 |
| CCc1cc(CNC(=O)Nc2cc(F)cc(N3CCCC3)c2)on1 | 4.79 |
| CC(NCCCC#N)c1ccc(-c2cccnc2)cc1 (stereo unspecified) | 11.3 |
| COCCN(c1ccncc1)S(=O)(=O)c1cc(C)cc(F)c1 | 7.83 |

| SMILES | cytotoxicity at 10 µM [%] |
| --- | --- |
| Cn1cc(NC(=O)Nc2cccc3cccnc23)ccc1=O | -9.22 |
| CN1CCN(C(=O)c2occc2CN2C(=O)Cc3ccccc32)CC1 | -1.89 |
| CC(C)c1noc(C(C)S(=O)(=O)CC(=O)N2CCCC2)n1 (stereo unspecified) | 4.23 |
| CS(=O)(=O)Cc1ccc(C(=O)Nc2ccc3c(c2)C(=O)NC3)cc1 | 10.8 |
| CN(C)Cc1nc(C2(NC(=O)Nc3cccc(F)c3)CCCC2)no1 | 2.32 |
| CC(C)Sc1ccc(C(C)NC(=O)CNS(C)(=O)=O)cc1 (stereo unspecified) | 3.92 |
| CCc1cnc(CNC(=O)N2CCCC(C(=O)NC)C2)s1 (stereo unspecified) | 19.8 |
| Cc1cc(C(=O)Nc2ccn(CCCN3CCCC3)n2)no1 | -4.13 |
| Cc1cccc(N(CC(=O)N2CCCCC2)Cc2nc(=O)[nH][nH]2)c1 | -2.85 |
| Cc1ccc(OCc2nnc(SCC3CCCN(C)C3)o2)cc1 (stereo unspecified) | -3.73 |
| O=C(CN1CCSCC1c1ccccc1)N1CCCC1 (stereo unspecified) | 7.34 |
| CCOCc1ccccc1NC(=O)NC1CCN(CC(F)(F)F)C1 (stereo unspecified) | 1.81 |
| O=C(c1ccccc1)N1CC[C@H]2C[C@@H](c3nnc(C4CC4)o3)O[C@@H]2C1 | -99.2 |
| O=C(c1ccccc1)N1CC[C@H]2C[C@H](c3nnc(C4CC4)o3)O[C@@H]2C1 | -102 |
| O=C(N1CCCC1)N1CCn2c(Cn3cccn3)cnc2C1 | -69.1 |
| Cc1nc(NCC2CC2)nc2c1COCC21CCNC1 (stereo unspecified) | -72.8 |
| CN(CCCc1cnn(C)c1)C(=O)Nc1cccc2[nH]nnc12 | -3.98 |
| COc1cccc2c1OCC(Cc1cc(C(N)=O)ccn1)C2 (stereo unspecified) | 5.83 |
| Cc1ccccc1Oc1ncccc1CNC(=O)Cn1cccnc1=O | -16.8 |
| CC(C)NC(=O)N1CCCC(Cn2cc(-c3ccc(F)cc3)nn2)C1 (stereo unspecified) | 12.5 |
| OC1(CNCCSc2ccccn2)CCCNC1 (stereo unspecified) | -6.46 |
| COCCN(C)CC(=O)N1C[C@@H](NC(C)=O)[C@H](c2ccc(OC)cc2)C1 | 1.45 |
| NC(=O)c1csc(N2CCCC(c3nc4ccccc4[nH]3)C2)n1 (stereo unspecified) | 8.5 |

| SMILES | cytotoxicity at 10 µM [%] |
| --- | --- |
| Nc1cnc(-c2ccc(F)cc2Cl)cn1 | -136 |
| CSc1nccc(NCc2cc3n(n2)CCCN(S(C)(=O)=O)C3)n1 | 3.25 |
| COc1ccc(C(=O)N2CCN(c3cc(CCN)nc(C)n3)CC2)cc1 | -8.56 |
| CN(Cc1cc2n(n1)CCCN(C(=O)N1CCCC1)C2)Cc1nccs1 | -0.63 |
| CN(CCCc1cnn(C)c1)C(=O)Nc1cccc2[nH]ncc12 | -1.89 |
| COCCN1CC(C(=O)N(CCN(C)C)Cc2ccc(C)s2)CC1=O (stereo unspecified) | 1.98 |
| COc1cccc(OCC2CCCN(C(=O)c3ncoc3C3CC3)C2)c1 (stereo unspecified) | 3.79 |
| c1ccc2c(c1)CCN(c1ncnc3sc4c(c13)CCNC4)C2 | 5.66 |
| Cc1cc(F)ccc1N1CCC(N2C[C@@H](CN(C)C)[C@@H](CO)C2)CC1 | -12.1 |
| CCn1ccnc1C1CCN(c2ncnc3ccsc23)CC1 | 5.31 |
| CCc1csc(CCNC(=O)C2CC(=O)N(C(C)C)C2)n1 (stereo unspecified) | -11.9 |
| Cc1nn2c(N3CCC(O)C3)cc(-c3ccccc3)nc2c1C (stereo unspecified) | -11.5 |
| Cn1c(Cn2ccnc2)nnc1C1CCN(C(=O)C2(C)CC2)CC1 | -9.7 |
| N#CCCSc1sc2c(O)cc(O)nc2c1C#N | -6.11 |
| CC(C)c1cc(COCCCC(=O)O)no1 | 11.1 |
| Cn1nc(C2CCCN(Cc3ccsc3)C2)c2nccnc21 (stereo unspecified) | -2.58 |
| O=C(CCc1nccs1)N1CCCC(n2cccn2)C1 (stereo unspecified) | -14.4 |
| Cc1noc(C)c1CCC(=O)N1CCCN(CC(N)=O)CC1 | -12.4 |
| Cc1nc(C)n(CC2CCCN2CC(=O)NC2CCOCC2)n1 (stereo unspecified) | -4.43 |
| CS(=O)(=O)NCC1CCCN(C(=O)c2cccc(F)c2)C1 (stereo unspecified) | -6.93 |
| Cc1noc(CN2CCCC2c2noc(C3CC3)n2)n1 (stereo unspecified) | -23.6 |
| CC(C)c1cc(NC(=O)c2ccc(C(=O)NC(C)(C)C)cc2)[nH]n1 | -0.164 |
| Cn1ccc(CN2CCC(c3ccccc3)CC2)cc1=O | -6.46 |

| SMILES | cytotoxicity at 10 µM [%] |
| --- | --- |
| Cc1cc(C(=O)N2CCCCC2C)ccc1NCCCO (stereo unspecified) | -4.35 |
| Cc1ccc(C)c(OCCN2CCC(N3CCNC3=O)CC2)c1 | 1.85 |
| CCc1nc(CN2CCCN(C(=O)C(C)n3cncn3)CC2)cs1 (stereo unspecified) | -7.26 |
| Cc1cc(C(=O)N2CCCC2Cn2nc(C)cc2C)on1 (stereo unspecified) | -8.21 |
| COc1ccc(Cl)cc1CC(=O)N1CCN(CCO)CC1 | -9.51 |
| Cn1nccc1-c1ccc2nc(C3CCN(CC4CC4)CC3)nn2c1 | 5.85 |
| O=C(c1ccccc1)N1CCO[C@@H]2CN(c3cnccn3)C[C@@H]2C1 | 0.442 |
| Cc1cnc(N2Cc3nccn3CC(Cn3ncccc3=O)C2)nc1 (stereo unspecified) | 7.54 |
| CN(C)c1ncnc2c1CCN(CC1CCCC1)CC2 | 1.03 |
| COCCN1CCO[C@@H]2CN(C(=O)COc3ccc(C)cc3)C[C@@H]2C1 | -0.572 |
| Cn1ccc(CN2CCC3(CC2)CC(Nc2ccccn2)CO3)n1 (stereo unspecified) | -1.19 |
| Cc1ccc2c(n1)N(CCN(C)C)CCN(C(=O)c1cscn1)C2 | -72.7 |
| O=C(c1ccccc1)N1CCS(=O)(=O)[C@@H]2CCNCC[C@@H]21 | -127 |
| Cc1nc(CN2C(=O)COC3(CCN(Cc4ccsc4)CC3)C2C)cs1 (stereo unspecified) | -123 |
| Cc1oncc1C(=O)NCc1cc(=O)n2c(n1)CN(CC(C)C)CCC2 | -0.187 |
| CN(C)C(=O)COCC1CN(S(C)(=O)=O)Cc2ncn(C)c21 (stereo unspecified) | 4.39 |
| O=S1(=O)NC(=CSCc2ccccc2)Nc2ccccc21 | 0.603 |
| O[C@@H]1CC(CNCc2ccc(F)cc2)(COc2cccnc2)C[C@@H]1O (stereo partly specified) | -10.8 |
| Cc1cc(C(=O)N2C[C@@H]3CC[C@H]2CN(C(=O)c2ccncc2)C3)cs1 | -2.56 |
